Tests used:
[1] = Antioxidant activity assessed as trolox equivalents at 0.1 to 1 uM by ORAC-fluorescein assay; type: functional
Method in brief: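 Fluorescein probe at 300 nM final in 75 mM phosphate buffer, pH 7.4. Samples at five concentrations (0.1-1.0 µM) preincubated with probe at 37 °C for 15 min. AAPH (12 mM final) then added. Fluorescence (ex 485/em 536 nm) read every minute for 80 min at 37 °C. Quadruplicates, ≥4 independent assays. AUC converted to Trolox equivalents (mean ± SD) using a 1-8 µM Trolox curve run in each assay.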

HeLa = test: Cytotoxicity against human HeLa cells by MTT assay after 72 hrs; type: functional, cell-based
Method in brief: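 HeLa (ATCC […]) cells grown in MEM with 10% FCS and 2 mM L-glutamine at 37 °C, 5% CO2. MTT colorimetric read-out at 560 nm. Eight concentrations tested in duplicate, with experiments repeated three times. IC50 reported as mean ± SD.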

[2] = Antioxidant activity assessed as trolox equivalents at 0.2 to 0.6 uM by ORAC-fluorescein assay; type: functional
[3] = Antioxidant activity assessed as trolox equivalents at 0.4 to 1.3 uM by ORAC-fluorescein assay; type: functional
[4] = Antioxidant activity assessed as trolox equivalents at 0.2 to 1 uM by ORAC-fluorescein assay; type: functional

Compound	Activity [1]	IC50 (HeLa) [µM]	further results
COc1cc(OC)c(C(=O)/C=C/c2ccc(O)cc2)c(O)c1C	2.1	12.2	
O=c1c(O)c(-c2ccc(O)c(O)c2)oc2cc(O)cc(O)c12			Activity [2]: 10.5
COc1cc(O)c(C/C=C(\C)CCC=C(C)C)c(O)c1C(=O)/C=C/c1ccc(O)cc1	3.4	8.2	
COc1cc(/C=C/C(=O)O)ccc1O			Activity [3]: 4.4
COc1cc(O)c(CCC(C)(C)O)c(O)c1C(=O)/C=C/c1ccc(O)cc1 [XANTHOHUMOL H]	4.8	9.2	
COc1c(CC=C(C)C)c(O)cc(O)c1C(=O)/C=C/c1ccc(O)cc1	5.2	10.4	
COc1cc2c(c(O)c1C(=O)/C=C/c1ccc(O)cc1)CCC(C)(C)O2	1.7	15.4	
COc1cc(O)c(CC=C(C)C)c(O)c1C(=O)/C=C/c1ccc(O)cc1	2.3		
CC(C)=CCC/C(C)=C/Cc1c(O)cc(O)c(C(=O)/C=C/c2ccc(O)cc2)c1O	2.3	18.2	
COc1c(CC=C(C)C)c(O)c(CC=C(C)C)c(O)c1C(=O)/C=C/c1ccc(O)cc1	1.9	9.7	
COc1cc2c(c(O)c1C(=O)/C=C/c1ccc(O)cc1)C=CC(C)(C)O2 [XANTHOHUMOL C]	1.8	12.5	
O=C(O)/C=C/c1ccc(O)c(O)c1			Activity [4]: 6.6
COc1cc(O)c(C(=O)/C=C/c2ccc(O)cc2)c(OC)c1 [FLAVOKAWAIN C]	4	19.2	

— ChEMBL document CHEMBL1155133, “Synthesis, cytotoxicity, and antioxidative activity of minor prenylated chalcones from Humulus lupulus” (J Nat Prod, 2008)
